Data from publication PMC8044591 (International Journal for Parasitology: Drugs and Drug …, 2021).
Read-outs that look alike come from different tables or passages of the source. Marks after values point to notes of the source that are not given here.

What was measured:
[1] = system: GI nematodes resistant to IVM and RBZ; test: Faecal egg count reduction test; assay type: in vivo; conditions: for EPG Counts Day 15: arithmetic mean, n = 15
How it was run: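 Naturally infected male Aberdeen Angus calves, 9–11 months, ≥100 EPG on day −1; 15 per group, allocated by EPG ranking. Herds were levamisole-treated beforehand, then grazed ≥2 months on-farm. Dosing was oral 2.5 mg/kg or SC 0.2 or 3.75 mg/kg. Rectal faeces on day −1 and day 15 were read by modified McMaster (10 EPG). FECR (%) = 100(1 − T2/T1), using arithmetic group mean EPG; 95% CI by the Coles method.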

Cooperia spp. = test: FECR by genus from coprocultures, naturally parasitized calves; assay type: in vivo
How it was run: (§1)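 Male Aberdeen Angus calves, 9–11 months, naturally infected, ≥100 EPG on day −1, were ranked by EPG and randomised to groups of 15 per farm. Dosing was oral 2.5 mg/kg or SC 0.2 or 3.75 mg/kg. Rectal faeces on day −1 and day 15 were read by modified McMaster (10 EPG sensitivity). Coprocultures used 10 g faeces; ~100 Baermann L3 were identified per sample. Genus efficacy used group mean EPG […] that genus's L3 proportion.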

Haemonchus spp. = test: as above; assay type: in vivo
How it was run: as §1

Ostertagia spp. = test: FECR by genus from coprocultures, naturally parasitized calves; assay type: in vivo
Oesophagostomum spp. = test: FECR by genus from coprocultures, naturally parasitized calves; assay type: in vivo
How it was run: as §1

[2] = liver metabolism, sheep compared to cattle, ref Ballent et al., 2016; cited from earlier work
Oesophagostomum = conditions: sheep, cited from earlier work; for reduction of Oesophagostomum: 2009
[3] = Plasma pharmacokinetics after oral administration of MNP to parasitized calves; assay type: in vivo
How it was run: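 Eight calves on Farm 1 received a single oral 2.5 mg/kg dose. Jugular heparinised blood was drawn pre-dose, at 2–10 h and days 1–9; plasma was stored at −20 °C. Acetonitrile extraction, N2 evaporation, then C18 HPLC-UV at 230 nm (acetonitrile:methanol:water 60:8:32, 0.8 mL/min) quantified parent and sulphone metabolite. Calibration 4–400 ng/mL; LOQ 4 ng/mL. Non-compartmental analysis: observed Cmax, trapezoidal AUC extrapolated to infinity, moment-based MRT; mean ± SD.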

[4] = sheep, ref Lifschitz et al., 2014; cited from earlier work
[5] = Adverse events in treated cattle; assay type: in vivo; conditions: cattle treated with MNP oral 2.5 mg/kg

With `CC[C@H](C)[C@H]1O[C@]2(CC[C@@H]1C)C[C@@H]1C[C@@H](C/C=C(\C)[C@@H](O[C@H]3C[C@H](OC)[C@@H](O[C@H]4C[C@H](OC)[C@@H](O)[C@H](C)O4)[C@H](C)O3)[C@@H](C)/C=C/C=C3\CO[C@@H]4[C@H](O)C(C)=C[C@@H](C(=O)O1)[C@]34O)O2` [IVM, ivermectin] the “EPG Counts Day 15” value ([1]; Farm 1, 15 days post-treatment) was 269^b (0–1060) EPG, the “EPG Counts Day 15” value ([1]; Farm 2, 15 days post-treatment) was 111^b (0–320) EPG and the “EPG Counts Day 15” value ([1]; Farm 3, 15 days post-treatment) was 362^b (20–1520) EPG. For the same compound, the “FECR Day 15” value (Cooperia spp.; Farm 1) was 80%, the “FECR Day 15” value (Cooperia spp.; Farm 2) was 56% and the “FECR Day 15” value (Cooperia spp.; Farm 3) was 43%. The “FECR Day 15” value (Haemonchus spp.; Farm 1) was 19%, the “FECR Day 15” value (Haemonchus spp.; Farm 2) was 100% and the “FECR Day 15” value (Haemonchus spp.; Farm 3) was 0%. The “FECR Day 15” value (Ostertagia spp.; Farm 1) was 100%, the “FECR Day 15” value (Ostertagia spp.; Farm 2) was 100% and the “FECR Day 15” value (Ostertagia spp.; Farm 3) was 100%. For the same compound, the “FECR Day 15” value (Oesophagostomum spp.; Farm 1) was 100%, the “FECR Day 15” value (Oesophagostomum spp.; Farm 2) was 100% and the “FECR Day 15” value (Oesophagostomum spp.; Farm 3) was 100%.
In the case of `C[C@](C#N)(COc1cc(C#N)ccc1C(F)(F)F)NC(=O)c1ccc(SC(F)(F)F)cc1` [MNP, monepantel], the “rate of MNP conversion into MNPSO2” value [2] is listed as “five-fold higher in sheep compared to cattle”, the “EPG Counts Day 15” value ([1]; Farm 1, 15 days post-treatment) is listed as 5.6a (0–20) EPG and the “EPG Counts Day 15” value ([1]; Farm 2, 15 days post-treatment) is listed as 8a (0–20) EPG. The “EPG Counts Day 15” value ([1]; Farm 3, 15 days post-treatment) was 7a (0–20) EPG, the “overall efficacy (FECR) across farms” value ([1]; Farms 1, 2 and 3 together, day 15) was 96–99% and the “FECR Day 15” value (Cooperia spp.; Farm 1) was 100%. The “FECR Day 15” value (Cooperia spp.; Farm 2) was 100%, the “FECR Day 15” value (Cooperia spp.; Farm 3) was 100% and the “efficacy (FECR) across farms” value (Cooperia spp.; Farms 1-3 together) was 100%. For the same compound, the “reduction of Oesophagostomum” value (Oesophagostomum; ref Bustamante et al.) was 61.9%, the “efficacy against Oesophagostomum” value (Oesophagostomum; ref Hosking et al. (2009)) was “below 90%” and the “reduction of Oesophagostomum” value (Oesophagostomum; ref Sager et al.) was 88%. For the same compound, the “time post-administration up to which analyte was measured/recovered in plasma” value ([3]; MNP oral 2.5 mg/kg, calves, LOQ 4 ng/mL) was “up to 120 h”, the AUC ([3]; bovine, plasma, po, 2.5 mg/kg) was 1.71 ± 0.651 µg·h/mL and the AUC(0-inf) ([3]; bovine, plasma, po, 2.5 mg/kg) was 2.17 ± 0.783 µg·h/mL. For the same compound, the Cmax ([3]; bovine, plasma, po, 2.5 mg/kg) was 0.0215 ± 0.00462 µg/mL, the MRT ([3]; bovine, plasma, po, 2.5 mg/kg) was 112 ± 40.8 h and the Tmax ([3]; bovine, plasma, po, 2.5 mg/kg) was 8 ± 1.51 h. For the same compound, the half-life ([3]; bovine, plasma, po, 2.5 mg/kg) was 81 ± 31 h, the “FECR Day 15” value (Haemonchus spp.; Farm 1) was 100% and the “FECR Day 15” value (Haemonchus spp.; Farm 2) was 100%. The “FECR Day 15” value (Haemonchus spp.; Farm 3) was 100%, the “efficacy (FECR) across farms” value (Haemonchus spp.; Farms 1-3 together) was 100% and the “FECR Day 15” value (Ostertagia spp.; Farm 1) was 100%. For the same compound, the “FECR Day 15” value (Ostertagia spp.; Farm 2) was 100%, the “FECR Day 15” value (Ostertagia spp.; Farm 3) was 99% and the “efficacy (FECR) across farms” value (Ostertagia spp.; Farms 1-3 together) was 100%. The “concentration of MNP in the large intestine mucosa” value [4] was 225 ng/g, the “concentration of MNP in the small intestine mucosa, duodenum” value [4] was 762 ng/g and the “concentration of MNP in the small intestine mucosa, ileum” value [4] was 562 ng/g. For the same compound, the “FECR Day 15” value (Oesophagostomum spp.; Farm 1) was 74%, the “FECR Day 15” value (Oesophagostomum spp.; Farm 2) was 22% and the “FECR Day 15” value (Oesophagostomum spp.; Farm 3) was 64%. For the same compound, the adverse events [5] was “no adverse events were observed”.
In the case of `CCC[S+]([O-])c1ccc2[nH]c(NC(=O)OC)nc2c1` (centres unmarked) [RBZ, ricobendazole], the “EPG Counts Day 15” value ([1]; Farm 1, 15 days post-treatment) is reported as 31^a (0–120) EPG, the “95% lower confidence interval of FECR” value ([1]; Farm 1, day 15) is reported as “less than 90%” and the “EPG Counts Day 15” value ([1]; Farm 2, 15 days post-treatment) is reported as 3^a (0–20) EPG. For the same compound, the “EPG Counts Day 15” value ([1]; Farm 3, 15 days post-treatment) was 115^b (0–320) EPG, the “FECR Day 15” value (Cooperia spp.; Farm 1) was 86% and the “FECR Day 15” value (Cooperia spp.; Farm 2) was 99%. For the same compound, the “FECR Day 15” value (Cooperia spp.; Farm 3) was 54%, the “FECR Day 15” value (Haemonchus spp.; Farm 1) was 99% and the “FECR Day 15” value (Haemonchus spp.; Farm 2) was 95%. The “FECR Day 15” value (Haemonchus spp.; Farm 3) was 98%, the “FECR Day 15” value (Ostertagia spp.; Farm 2) was 100% and the “FECR Day 15” value (Ostertagia spp.; Farm 3) was 0%. The “efficacy (FECR) on Farms 1 and 3” value (Ostertagia spp.; Farms 1 and 3, stated jointly with Cooperia spp.) was “below 90%”, the “FECR Day 15” value (Oesophagostomum spp.; Farm 1) was 100% and the “FECR Day 15” value (Oesophagostomum spp.; Farm 2) was 100%. The “FECR Day 15” value (Oesophagostomum spp.; Farm 3) was 100%.
